Assay results as given in publication PMC8777244 (Biochemistry and Biophysics Reports, 2022).

How the values were obtained:
CaM [1] = assay: CaM binding to DHs by isothermal titration calorimetry; conditions: for Heat enthalpy change relative to DH665-719: fold of DH665-719 enthalpy
[2] = Size-exclusion chromatography, oligomeric states; type: physicochemical
Procedure, shortened: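 HPLC gel filtration of amylose-purified MBP-fused NOX5 dehydrogenase domain, run against CaM and BSA references. Column equilibrated in Tris pH 7.5 (50 mM per figure legends, 20 mM per methods) with 0.2 M NaCl (0.2–0.5 M range), plus 2 mM Ca²⁺ or 1 mM EDTA. Runs at 1.0 mL/min with 280 nm detection. 2 M urea added to partially dissociate oligomers. Species assigned by elution time.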

CaM [3] = assay: CaM interaction by size-exclusion chromatography; type: binding
Procedure, shortened: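 HPLC size-exclusion used a Shodex KW802.5 column at 1.0 mL/min with 280 nm detection. Buffer was Tris, pH 7.5, with 0.2 M NaCl (range 0.2–0.5 M) plus 2 mM Ca²⁺ or 1 mM EDTA. Samples were filtered through 0.45 μm. MBP-DH constructs, alone or mixed with CaM or Dansyl-CaM, were compared with BSA. Collected fractions were assayed for Dansyl fluorescence.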

Dynamic light scattering = type: physicochemical
Procedure, shortened: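 DLS was run on a DynaPro NanoStar. Samples at 1 mg/mL in 50 mM Tris, pH 7.5, were filtered through 0.45 then 0.1 μm and equilibrated 2 min at 25 °C. Acquisition was 5 s, with minimum peak intensity 1% and correlation cut-offs of 0.5 and 100,000 μs. Ten autocorrelation functions were averaged and fitted to decaying exponentials for the diffusion coefficient. Rh was calculated assuming spheres.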

[4] = Solubility of DH proteins in bacterial expression; type: physicochemical; conditions: E. coli expression
[5] = 1 mg/mL, 50 mM Tris, pH 7.5, 25 °C

Molecule	Stoichiometry nCaM/DH, ITC at high DH concentration (CaM [1]; CaM into 20–50 μM DH, Ca^2+, low value attributed to DH degradation)	Heat enthalpy change relative to DH665-719 (CaM [1])	SEC elution time, major peak ([2]; 50 mM Tris, pH 7.5, 0.2 M NaCl)	SEC elution time, very minor peak (monomer) ([2]; 50 mM Tris, pH 7.5, 0.2 M NaCl)	SEC elution time, monomer, 2 M urea ([2]; 2 M urea, 50 mM Tris, pH 7.5, 0.2 M NaCl, Species 1)	SEC elution time, dimer, 2 M urea ([2]; 2 M urea, 50 mM Tris, pH 7.5, 0.2 M NaCl, Species 2)	SEC elution time, trimer, 2 M urea ([2]; 2 M urea, 50 mM Tris, pH 7.5, 0.2 M NaCl, Species 3 (∼168 kDa))	SEC elution time, tetramer, 2 M urea ([2]; 2 M urea, 50 mM Tris, pH 7.5, 0.2 M NaCl, Species 4 (∼224 kDa))	Dominant oligomer, high ionic strength ([2]; >0.25 M NaCl)	Effect of DTT and Ca^2+ on HPLC profile ([2]; reducing agent DTT and Ca^2+ ions)	Effect of CaM on DH oligomer (CaM [3]; CaM binding, Ca^2+)	Decay of autocorrelation function (Dynamic light scattering; [5])	Hydrodynamic radius (Rh) (Dynamic light scattering; [5])	Poly-distribution (%pd) (Dynamic light scattering; [5])	Estimated average molecular weight (DLS) (Dynamic light scattering; Raleigh sphere assumption, qualitative)	Stoichiometry, ITC CaM/DH (CaM [1]; CaM (titrant) into DH (near 2 μM), 50 mM Tris, pH 7.5, 2 mM Ca^2+, 25 °C, MBP-fused DH)	Share of D-CaM in DH fractions (CaM [3]; equal amounts of D-CaM and DH528-719, Ca^2+)	Solubility [4]
DH605-719: MBP-fused truncated Nox5 dehydrogenase domain residues 605–719, contains REFBD and CMBD sequences (protein, left off: MBP, N-terminal, kept) SLLTKLEMDQAEEAQYGRFLELHMYMTSALGKNDMKAIGLQMALDLLANKEKKDSITGLQTRTQPGRPDWSKVFQKVAAEKKGKVQVFFCGSPALAKVLKGHCEKFGFRFFQENF	lower than 1	approximately double	–	–	–	–	–	–	–	–	–	–	–	–	–	–	–	–
DH584-719: MBP-fused truncated Nox5 dehydrogenase domain residues 584–719 (56 kDa) (protein, left off: MBP, N-terminal, kept) KLHKVDFIWINRDQRSFEWFVSLLTKLEMDQAEEAQYGRFLELHMYMTSALGKNDMKAIGLQMALDLLANKEKKDSITGLQTRTQPGRPDWSKVFQKVAAEKKGKVQVFFCGSPALAKVLKGHCEKFGFRFFQENF	–	approximately double	6.7 min	~9.5 min	9.52 min	8.02 min	7.25 min	6.71 min	favors trimer formation	did not affect its HPLC profile	the dimer disappeared	> 100 μs	8.3 nm	42.5%	~450 kDa	–	–	–
DH528-719: MBP-fused truncated Nox5 dehydrogenase domain residues 528–719 (∼62 kDa) (protein, left off: MBP, N-terminal, kept) PTRRIFASEHAVLIGAGIGITPFASILQSIMYRHQKRKHTCPSCQHSWIEGVQDNMKLHKVDFIWINRDQRSFEWFVSLLTKLEMDQAEEAQYGRFLELHMYMTSALGKNDMKAIGLQMALDLLANKEKKDSITGLQTRTQPGRPDWSKVFQKVAAEKKGKVQVFFCGSPALAKVLKGHCEKFGFRFFQENF	–	approximately double	–	–	–	–	–	–	–	–	–	–	–	–	–	1.18 ± 0.05	approximately half	most soluble
